Kir21 inh: inhibitors of mouse Kir2.1 inward-rectifier potassium channel; HEK293-Kir2.1, FluxOR thallium flux fluorescence; active compounds read low; 310,000 tested, 0.85% active; B-score at 10 µM; Inward rectifier potassium channel 2 (Mus musculus), P35561;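 active = fluorescence ratio B-score at or below minus 3 SD of library scores, with starting-brightness B-score within 2 SD, cut at about -4.2 in these data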;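 also: channel flux triggered by added potassium and thallium sulfate stimulus; B-score of peak minus minimum fluorescence over baseline after thallium stimulus; more negative B-score means stronger Kir2.1 block with less thallium influx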
KCNK9 block: KCNK9 potassium channel inhibitors, primary screen, HEK293 cells, thallium flux; 310,000 tested, 1.2% active; AID 488922, 2010; FluxOR thallium flux fluorescence; active compounds read low; B-score at 10 µM;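 active = ratio B-score over 3 SD below the library mean, with starting fluorescence within 5 SD of its mean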;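 also: negative B-score means less thallium flux so channel inhibition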
hERG rescue: hERG rescue from dofetilide block, primary screen, cell-based, CHO-hERG, FluxOR thallium flux, dofetilide IC70; dofetilide IC70 present; activation (rescue from dofetilide block), less the hit threshold, % at 10 µM; 310,000 tested, 0.51% active;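 active = activation above the mean of controls blocked by dofetilide plus 5 SD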;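 also: thallium influx through hERG after potassium depolarization seen as dye fluorescence rise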
Target sequence (Q12809 whole entry, looked up): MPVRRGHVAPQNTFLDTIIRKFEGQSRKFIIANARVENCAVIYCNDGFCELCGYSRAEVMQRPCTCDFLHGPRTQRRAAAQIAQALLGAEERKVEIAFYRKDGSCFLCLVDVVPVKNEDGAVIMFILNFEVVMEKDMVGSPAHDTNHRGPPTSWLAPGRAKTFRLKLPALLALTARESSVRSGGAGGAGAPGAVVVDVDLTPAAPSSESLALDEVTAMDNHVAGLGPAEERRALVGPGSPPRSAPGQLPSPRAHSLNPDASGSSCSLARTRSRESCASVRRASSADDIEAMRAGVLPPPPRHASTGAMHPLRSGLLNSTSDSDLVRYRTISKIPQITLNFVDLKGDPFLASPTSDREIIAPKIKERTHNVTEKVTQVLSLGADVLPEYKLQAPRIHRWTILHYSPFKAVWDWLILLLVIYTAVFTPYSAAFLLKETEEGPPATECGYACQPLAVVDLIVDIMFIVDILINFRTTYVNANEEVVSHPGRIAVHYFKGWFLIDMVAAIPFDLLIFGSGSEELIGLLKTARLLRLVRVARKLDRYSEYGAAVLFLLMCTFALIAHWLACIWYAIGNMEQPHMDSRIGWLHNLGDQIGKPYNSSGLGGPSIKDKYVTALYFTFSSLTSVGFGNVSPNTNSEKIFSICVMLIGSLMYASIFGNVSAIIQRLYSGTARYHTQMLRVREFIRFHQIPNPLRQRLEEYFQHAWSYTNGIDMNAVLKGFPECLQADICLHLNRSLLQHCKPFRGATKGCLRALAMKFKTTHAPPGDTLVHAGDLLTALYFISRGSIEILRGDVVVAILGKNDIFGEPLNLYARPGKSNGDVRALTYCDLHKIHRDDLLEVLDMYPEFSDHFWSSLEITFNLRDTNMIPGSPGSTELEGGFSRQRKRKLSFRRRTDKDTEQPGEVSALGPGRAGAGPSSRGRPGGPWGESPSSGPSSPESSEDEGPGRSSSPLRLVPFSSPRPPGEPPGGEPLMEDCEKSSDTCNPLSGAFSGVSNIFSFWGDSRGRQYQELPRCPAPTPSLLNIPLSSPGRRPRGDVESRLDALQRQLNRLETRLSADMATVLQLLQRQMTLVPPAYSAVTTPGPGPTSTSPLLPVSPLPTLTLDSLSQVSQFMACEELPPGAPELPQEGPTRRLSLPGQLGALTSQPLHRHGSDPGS
KCNQ1 pot: potentiators or activators of KCNQ1 channel, primary screen, cell-based, thallium flux, high-throughput; Potassium voltage-gated channel subfamily KQT member 1 (Homo sapiens), P51787; CHO-K1 KCNQ1, thallium flux FluxOR fluorescence; active compounds read high; B-score at 10 µM; 310,000 tested, 0.35% active; AID 2648, 2010;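 active = fluorescence ratio B-score, a plate-corrected score, at least three library SD, with initial intensity B-score within 5 SD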
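assay system = CHO-K1 cells stably expressing KCNQ1 | medium = assay buffer, equal DMSO in all wells | timing = 37 °C overnight plating, 90-min dark dye load, 20-min compound pretreatment | measured by = kinetic FluxOR thallium fluorescence, 10-s 1-Hz baseline, 110-s post-stimulus read | measure = fluorescence change relative to baseline, converted to B score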
KCNQ1 inh: inhibitors of human KCNQ1 channel, primary screen, cell-based, thallium flux, high-throughput | CHO-K1 KCNQ1, FluxOR thallium flux fluorescence; active compounds read high | Potassium voltage-gated channel subfamily KQT member 1 (Homo sapiens), P51787 | 310,000 tested, 1.3% active | B-score at 10 µM;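 active = compounds whose thallium flux B-score, printed positive for inhibition, exceeds three library SD while starting fluorescence stays within three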;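 also: channel opened by potassium depolarization with thallium stimulus after 20 min compound exposure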
KCNK3 block: human KCNK3 channel inhibitors, primary screen, CHO cells, FluxOR thallium flux, B-score. Potassium channel subfamily K member 3 (Homo sapiens), O14649. FluxOR fluorescence; active compounds read low. B-score at 10 µM. 340,000 tested, 0.84% active;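 active = B-score under library mean minus 4 SD, starting fluorescence ratio at most library mean plus 5 SD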;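 also: more negative B-score means stronger inhibition of thallium flux through KCNK3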
KCNK3 confirm: retest of human KCNK3 channel inhibitors, confirmation, CHO cells, FluxOR thallium flux, triplicate; AID 651638, 2012; ratio percent of control, % at 10 µM; shares compounds with KCNK3 block; FluxOR fluorescence; 0% buffer, 100% carvedilol maximal block; 2,400 tested, 99% active;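 active = ratio percent of control, averaged over triplicates, above buffer control mean plus 5 SD, cut at about 64% in these data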;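 also: ratio is the fluorescence rise from min to max over baseline after thallium stimulus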
KCNK3 noninduced: thallium flux inhibition in non-induced cells, primary screen, counter-screen for KCNK3 inhibitor project, cell-based, non-induced KCNK3 line, FluxOR thallium, triplicate; thallium flux ratio (lower = more inhibition) at 10 µM; shares compounds with KCNK3 block; AID 651747, 2012; non-induced KCNK3 parental cells; active compounds read low; 2,400 tested, 40% active;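 active = thallium flux ratio, averaged over three wells, more than 5 SD below the buffer control mean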;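 also: host cells are CHO cells without KCNK3 induction; ratio is peak minus trough fluorescence over baseline then normalized to buffer controls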
An asterisk follows results filed as active; i = inactive; x = no result given. In the library only some 3.7% were active in any assay of this set; here they are far more common.

SMILES | Kir21 inh | KCNK9 block | hERG rescue | KCNQ1 pot | KCNQ1 inh | KCNK3 block | KCNK3 confirm | KCNK3 noninduced
COc1cccc(NC(=O)c2ccccc2)c1 | x | x | x | x | x | i | x | x
O=C(Nc1ccc(-c2noc(-c3cccs3)n2)cc1)c1cccnc1 | 0.01 | i | -1 | i | i | i | x | x
CCCOc1ccc(/C=N/NC(=O)c2ccc3c(c2)OCO3)c(OCCC)c1 | 2.9 | i | -8 | i | i | i | x | x
Cc1oc(-c2cccc(Cl)c2)nc1CN1CCCC(C(=O)NC(C)c2ccc3c(c2)OCCO3)C1 (stereo not given) | 0.35 | i | -14 | i | i | -11* | 127* | 0.12*
COc1ccc(-c2[nH]c3ccccc3c2SCCNC(=O)c2ccccc2)cc1 | 0.22 | i | -15 | i | i | -9.6* | 117* | 0.14*
COc1cc(C(=O)OCC(=O)Nc2cccc(S(=O)(=O)N3CCCC3)c2)ccc1OCC(C)C | 0.4 | i | -13 | i | i | i | x | x
CCn1c2ccccc2c2cc(/C=N/NC(=O)c3ccncc3)ccc21 | 0.08 | i | -15 | i | i | -11* | 116* | 0.14*
COc1ccc(C)cc1NC(=O)c1cccc(C(=O)Nc2cc(C)ccc2OC)c1 | 0.61 | -8* | -7 | i | i | -11* | 106* | i
CC(C)N(Cc1ccccc1)C(=S)NC1CCCCC1 | -5.4* | i | -10 | i | i | -8.9* | 111* | i
Cc1cc([N+](=O)[O-])nn1Cc1noc(C(=O)NCCc2ccccn2)n1 | -0.05 | i | -5 | i | i | i | x | x
CCCN1C(=O)/C(=C/c2ccc(C)s2)SC1=Nc1ccc(OC)cc1 | -3.8 | i | -12 | i | i | -9* | 114* | i
Cc1cc(OCC(=O)NNC(=O)c2cccs2)ccc1Br | 0.82 | i | -8 | i | i | i | x | x
Cc1cccc2cc(CN(Cc3ccco3)C(=O)Nc3cccc(C#N)c3)c(Cl)nc12 | -2.7 | i | -11 | i | 6* | -9.3* | 122* | 0.14*
O=C(c1c[nH]c(C(=O)C(Cl)(Cl)Cl)c1)c1ccc(F)cc1Cl | 0.14 | i | -15 | 8* | i | -11* | 88* | i
CC(C)CCn1c(SCC(=O)N2CC(=O)Nc3ccccc32)nc2scc(-c3cccs3)c2c1=O | 0.35 | i | -8 | i | i | i | x | x
CC(C)OCCCNC(=O)c1cn(C)c2ccc(S(=O)(=O)N(C)C3CCCCC3)cc2c1=O | -0.25 | i | -10 | i | i | -9.1* | 90* | 0.14*
COc1ccc(OC)c(NC(=S)N2c3ccccc3CC2C)c1 (stereo not given) | -0.96 | i | -8 | i | i | -9.1* | 105* | i
Cc1cc(=O)oc2cc(OCC(=O)OCC(=O)NCCc3ccccc3)ccc12 | 0.19 | i | -12 | i | i | i | x | x
O=C(Nc1cccc(/C=C/c2ccccn2)c1)c1cc(Cl)ccn1 | -0.77 | i | -15 | i | i | -9.4* | 109* | i
O=S(=O)(c1cccc(F)c1)N1CCN(c2ncnc3scc(-c4ccc(F)cc4)c23)CC1 | 1.6 | i | -15 | i | i | i | x | x
CCOc1cc(C2NC(=O)CCC2[N+](=O)[O-])cc(Br)c1OCC (stereo not given) | 0.44 | i | -10 | i | i | i | x | x
CN(C)CCCNC(=O)/C(=C\c1ccc(-c2ccc(Br)cc2)o1)NC(=O)c1ccccc1 | -1.9 | i | -18 | i | i | i | x | x
